Data: PMC11047177 (ESMO Open, 2024)
“Also recorded” adds a separate entry of the source.

Assay: Phase I study NCT03854227: DLTs and adverse events
Type: in vivo, human
How it was run: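 Open-label, multicentre first-in-human trial in adults (ECOG 0–1) with advanced or metastatic tumours. Oral test compound, q.d. or b.i.d., on an empty stomach in continuous 28-day cycles. Part 1 started at 0.5 mg q.d., with escalation guided by a two-parameter Bayesian logistic regression model on cycle 1 DLTs. Part 2 ran at 6 mg q.d. AEs were graded by CTCAE 5.0 and summarised descriptively by dose level.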

Cc1ncnc2c1ccn2[C@@H]1C[C@H](Oc2cc(C(F)F)c(F)c3c2CNCC3)[C@@H](O)[C@H]1O [PF-06939999]
Grade ≥3 TRAE thrombocytopenia/platelet count decreased (overall (part 1 + part 2), N=54): 22%
TRAE dysgeusia, any grade (part 1 + part 2, N=54): 22%
TRAE fatigue, any grade (part 1 + part 2, N=54): 28%
TRAE nausea, any grade (part 1 + part 2, N=54): 32%
TRAE thrombocytopenia, any grade (part 1 + part 2, N=54): 41%
DLT (part 1, 0.5 mg b.i.d., N=1): 0 n (%)
Grade ≥3 TRAE Anemia (part 1, 0.5 mg b.i.d., N=1): 0 n (%)
Grade ≥3 TRAE Fatigue (part 1, 0.5 mg b.i.d., N=1): 0 n (%)
Grade ≥3 TRAE Lymphocyte count decreased (part 1, 0.5 mg b.i.d., N=1): 0 n (%)
Grade ≥3 TRAE Muscular weakness (part 1, 0.5 mg b.i.d., N=1): 0 n (%)
Grade ≥3 TRAE Neutropenia (part 1, 0.5 mg b.i.d., N=1): 0 n (%)
Grade ≥3 TRAE Thrombocytopenia (part 1, 0.5 mg b.i.d., N=1): 0 n (%)
DLT (part 1, 0.5 mg q.d., N=1): 0 n (%)
Grade ≥3 TRAE Anemia (part 1, 0.5 mg q.d., N=1): 0 n (%)
Grade ≥3 TRAE Fatigue (part 1, 0.5 mg q.d., N=1): 0 n (%)
Grade ≥3 TRAE Lymphocyte count decreased (part 1, 0.5 mg q.d., N=1): 0 n (%)
Grade ≥3 TRAE Muscular weakness (part 1, 0.5 mg q.d., N=1): 0 n (%)
Grade ≥3 TRAE Neutropenia (part 1, 0.5 mg q.d., N=1): 0 n (%)
Grade ≥3 TRAE Thrombocytopenia (part 1, 0.5 mg q.d., N=1): 0 n (%)
DLT (part 1, 1 mg b.i.d., N=2): 0 n (%)
Grade ≥3 TRAE Anemia (part 1, 1 mg b.i.d., N=2): 1 (50) n (%)
Grade ≥3 TRAE Fatigue (part 1, 1 mg b.i.d., N=2): 0 n (%)
Grade ≥3 TRAE Lymphocyte count decreased (part 1, 1 mg b.i.d., N=2): 0 n (%)
Grade ≥3 TRAE Muscular weakness (part 1, 1 mg b.i.d., N=2): 0 n (%)
Grade ≥3 TRAE Neutropenia (part 1, 1 mg b.i.d., N=2): 0 n (%)
Grade ≥3 TRAE Thrombocytopenia (part 1, 1 mg b.i.d., N=2): 0 n (%)
DLT (part 1, 2 mg b.i.d., N=2): 0 n (%)
Grade ≥3 TRAE Anemia (part 1, 2 mg b.i.d., N=3): 0 n (%)
Grade ≥3 TRAE Fatigue (part 1, 2 mg b.i.d., N=3): 0 n (%)
Grade ≥3 TRAE Lymphocyte count decreased (part 1, 2 mg b.i.d., N=3): 0 n (%)
Grade ≥3 TRAE Muscular weakness (part 1, 2 mg b.i.d., N=3): 0 n (%)
Grade ≥3 TRAE Neutropenia (part 1, 2 mg b.i.d., N=3): 0 n (%)
Grade ≥3 TRAE Thrombocytopenia (part 1, 2 mg b.i.d., N=3): 1 (33) n (%)
DLT (part 1, 4 mg b.i.d., N=3): 0 n (%)
Grade ≥3 TRAE Anemia (part 1, 4 mg b.i.d., N=3): 1 (33) n (%)
Grade ≥3 TRAE Fatigue (part 1, 4 mg b.i.d., N=3): 1 (33) n (%)
Grade ≥3 TRAE Lymphocyte count decreased (part 1, 4 mg b.i.d., N=3): 0 n (%)
Grade ≥3 TRAE Muscular weakness (part 1, 4 mg b.i.d., N=3): 0 n (%)
Grade ≥3 TRAE Neutropenia (part 1, 4 mg b.i.d., N=3): 0 n (%)
Grade ≥3 TRAE Thrombocytopenia (part 1, 4 mg b.i.d., N=3): 1 (33) n (%)
DLT (part 1, 4 mg q.d., N=4): 0 n (%)
Grade ≥3 TRAE Anemia (part 1, 4 mg q.d., N=5): 2 (40) n (%)
Grade ≥3 TRAE Fatigue (part 1, 4 mg q.d., N=5): 0 n (%)
Grade ≥3 TRAE Lymphocyte count decreased (part 1, 4 mg q.d., N=5): 0 n (%)
Grade ≥3 TRAE Muscular weakness (part 1, 4 mg q.d., N=5): 1 (20) n (%)
Grade ≥3 TRAE Neutropenia (part 1, 4 mg q.d., N=5): 0 n (%)
Grade ≥3 TRAE Thrombocytopenia (part 1, 4 mg q.d., N=5): 0 n (%)
DLT thrombocytopenia, number of patients (part 1, 6 mg b.i.d.): 2 n
DLT (part 1, 6 mg b.i.d., N=2): 2 (100) n (%)
Grade ≥3 TRAE Anemia (part 1, 6 mg b.i.d., N=4): 1 (25) n (%)
Grade ≥3 TRAE Fatigue (part 1, 6 mg b.i.d., N=4): 0 n (%)
Grade ≥3 TRAE Lymphocyte count decreased (part 1, 6 mg b.i.d., N=4): 0 n (%)
Grade ≥3 TRAE Muscular weakness (part 1, 6 mg b.i.d., N=4): 0 n (%)
Grade ≥3 TRAE Neutropenia (part 1, 6 mg b.i.d., N=4): 0 n (%)
Grade ≥3 TRAE Thrombocytopenia (part 1, 6 mg b.i.d., N=4): 2 (50) n (%)
DLT (grade 3) neutropenia, number of patients (part 1, 6 mg q.d.): 1 n
DLT (part 1, 6 mg q.d., N=6): 1 (17) n (%)
Grade ≥3 TRAE Anemia (part 1, 6 mg q.d., N=6): 2 (33) n (%)
Grade ≥3 TRAE Fatigue (part 1, 6 mg q.d., N=6): 1 (17) n (%)
Grade ≥3 TRAE Lymphocyte count decreased (part 1, 6 mg q.d., N=6): 0 n (%)
Grade ≥3 TRAE Muscular weakness (part 1, 6 mg q.d., N=6): 0 n (%)
Grade ≥3 TRAE Neutropenia (part 1, 6 mg q.d., N=6): 1 (17) n (%)
Grade ≥3 TRAE Thrombocytopenia (part 1, 6 mg q.d., N=6): 0 n (%)
DLT (grade 3) anemia, number of patients (part 1, 8 mg q.d.): 1 n
DLT (part 1, 8 mg q.d., N=3): 1 (33) n (%)
Grade ≥3 TRAE Anemia (part 1, 8 mg q.d., N=3): 1 (33) n (%)
Grade ≥3 TRAE Fatigue (part 1, 8 mg q.d., N=3): 0 n (%)
Grade ≥3 TRAE Lymphocyte count decreased (part 1, 8 mg q.d., N=3): 1 (33) n (%)
Grade ≥3 TRAE Muscular weakness (part 1, 8 mg q.d., N=3): 0 n (%)
Grade ≥3 TRAE Neutropenia (part 1, 8 mg q.d., N=3): 0 n (%)
Grade ≥3 TRAE Thrombocytopenia (part 1, 8 mg q.d., N=3): 2 (67) n (%)
Patients reporting DLTs (part 1, 4 of 24 DLT-assessable patients): 17%
DLT grade 3 thrombocytopenia, number of patients (part 1, 6-mg b.i.d. cohort): 1 n
DLT grade 4 thrombocytopenia, number of patients (part 1, 6-mg b.i.d. cohort): 1 n
DLT (part 1, Total, N=24): 4 (17) n (%)
Grade ≥3 TRAE Fatigue (part 1, Total, N=28): 2 (7) n (%)
Grade ≥3 TRAE Lymphocyte count decreased (part 1, Total, N=28): 1 (4) n (%)
Grade ≥3 TRAE Muscular weakness (part 1, Total, N=28): 1 (4) n (%)
Grade ≥3 TRAE Neutropenia (part 1, Total, N=28): 1 (4) n (%)
Grade ≥3 TRAE Thrombocytopenia (part 1, Total, N=28): 6 (21) n (%)
Maximum tolerated dose (MTD) (part 1 dose escalation, 0.5 mg q.d. to 6 mg b.i.d.): No MTD was determined; also recorded: MTD was not identified
Dose reduction due to thrombocytopenia, patients (part 2, 6 mg q.d., 4 patients): 15%
Dose reduction due to anemia, patients (part 2, 6 mg q.d., 5 patients): 19%
Patients with ≥1 dose reduction due to AEs (part 2, 6 mg q.d., eight patients): 31%
